Values after ≈ are worked out from the molar mass of the structure shown.
Columns and labels:
mAb 2G11G4 [1] = experiment: indirect competitive ELISA; assay type: binding, mouse; conditions: for Cross reactivity: (IC50 of dihydroartemisinin/IC50 of the other compound) × 100; for IC50: icELISA, mAb 2G11G4, coating antigen 9-O-succinyldihydroartemisinin-OVA
mAb 2G11G4 [2] = experiment: colloidal gold-based lateral flow immunoassay; assay type: binding, mouse; conditions: for dipstick cross-reaction: drug concentration less than 100 ng/mL; for dipstick test line: standards at 100 ng/mL; for dipstick inhibition: standards at 500 ng/mL
In short: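 Anti-DHA mAb adsorbed onto 30 nm colloidal gold at pH 7.8, blocked with BSA, pelleted and resuspended in 0.01 M PBS pH 7.0. Gold-mAb was used at 30 μg/mL. Capture lines on nitrocellulose were 9-O-succinyl-DHA-BSA (1 mg/mL, test) and goat anti-mouse IgG (0.4 mg/mL, control), 5 mm apart. Aqueous DHA standards were 0–100 ng/mL. Indicator range is the lowest concentration at which the test line disappears visually.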

[3] = tested on: artemisinin antibody developed earlier; conditions: cited from earlier work
mAb 3D82G7 = conditions: cited from earlier work
[4] = time course of DHA degradation in malaria culture, measured by icELISA; assay type: in vitro ADME, Plasmodium falciparum
[5] = buffer solution (pH=7.4); cited from earlier work
[6] = general statement, no reference given; cited from earlier work

| IC50 (mAb 2G11G4 [1]) | SMILES | Cross reactivity (mAb 2G11G4 [1]) | dipstick cross-reaction (mAb 2G11G4 [2]) | dipstick test line (mAb 2G11G4 [2]) | dipstick inhibition (mAb 2G11G4 [2]) | also measured |
| --- | --- | --- | --- | --- | --- | --- |
| 0.0704 µg/mL (≈ 0.183 µM) | C[C@H]1[C@H](OC(=O)CCC(=O)O)O[C@@H]2O[C@@]3(C)CC[C@H]4[C@H](C)CC[C@@H]1[C@@]24OO3 [Artesunate] | 1.6% | did not cross-react | showed obvious color | different degrees of inhibition | Cross reactivity (mAb 2G11G4 [1]; listed as artesunate): low or no cross reactivity; cross-reactivity [3]: 650%; cross-reactivity (mAb 3D82G7): 460% |
| >20 µg/mL | CCN(CC)Cc1cc(Nc2ccnc3cc(Cl)ccc23)ccc1O [Amodiaquine] | <0.02% | – | – | – | – |
| >20 µg/mL | Clc1ccc2c(N3CCN(CCCN4CCN(c5ccnc6cc(Cl)ccc56)CC4)CC3)ccnc2c1 [Piperaquine] | <0.02% | – | – | – | – |
| 0.00116 µg/mL (≈ 0.00408 µM) | C[C@H]1[C@@H](O)O[C@@H]2O[C@@]3(C)CC[C@H]4[C@H](C)CC[C@@H]1[C@@]24OO3 [Dihydroartemisinin] | 100% | – | – | – | working range (IC20 – IC80) (mAb 2G11G4 [1]; DHA concentration causing 20–80% inhibition of the signal): 0.00026 to 0.00487 µg/mL; half-life at 200 nM ([4]; Plasmodium falciparum): 3.64 ± 0.48 h; half-life at 200 nM ([4]; culture medium only (no cells)): 5.56 ± 0.87 h; DHA concentration after 12 h of incubation ([4]; parasite culture at 5% parasitemia, starting concentration 200 nM): < 4 nM; half-life at 200 nM ([4]; red blood cells in culture medium at 5% hematocrit): 4.55 ± 0.69 h; indicator range (lowest concentration at which the test line was not visible) (mAb 2G11G4 [2]; dipstick, serially diluted standard DHA): 50 to 100 ng/mL; half-life [5]: 5.5 h |
| >20 µg/mL | CO[C@H]1O[C@@H]2O[C@@]3(C)CC[C@H]4[C@H](C)CC[C@@H]([C@H]1C)[C@@]24OO3 [Artemether] | <0.02% | did not cross-react | showed obvious color | no inhibition | water solubility [6]: poor water solubility |
| >20 µg/mL | CCCCN(CCCC)CC(O)c1cc(Cl)cc2c1-c1ccc(Cl)cc1/C2=C/c1ccc(Cl)cc1 (stereo not drawn) [Lumefantrine] | <0.02% | – | – | – | – |
| >20 µg/mL | CCN(CC)CCCC(C)Nc1ccnc2cc(Cl)ccc12 (stereo not drawn) [Chloroquine] | – | – | – | – | – |
| 0.00222 µg/mL (≈ 0.00786 µM) | C[C@@H]1CC[C@H]2[C@@H](C)C(=O)O[C@@H]3O[C@@]4(C)CC[C@@H]1[C@]32OO4 [Artemisinin] | 52.3% | did not cross-react | showed obvious color | different degrees of inhibition | water solubility [6]: poor water solubility |

Reference: paper PMC6363535 (Journal of pharmaceutical and biomedical analysis, 2018)
